Active and inactive are the calls of the source. No cut-off for these calls is given here.
Experiments:
[1] = molecular target: T1, Fatty-acid amide hydrolase 1 (Homo sapiens) (UniProt O00519); test: Inhibition of human FAAH expressed in COS7 cell membranes at 10 uM pre-incubated for 10 mins before [3H]-AEA substrate addition by liquid scintillation counting; settings: COS-7
T1 sequence (whole entry): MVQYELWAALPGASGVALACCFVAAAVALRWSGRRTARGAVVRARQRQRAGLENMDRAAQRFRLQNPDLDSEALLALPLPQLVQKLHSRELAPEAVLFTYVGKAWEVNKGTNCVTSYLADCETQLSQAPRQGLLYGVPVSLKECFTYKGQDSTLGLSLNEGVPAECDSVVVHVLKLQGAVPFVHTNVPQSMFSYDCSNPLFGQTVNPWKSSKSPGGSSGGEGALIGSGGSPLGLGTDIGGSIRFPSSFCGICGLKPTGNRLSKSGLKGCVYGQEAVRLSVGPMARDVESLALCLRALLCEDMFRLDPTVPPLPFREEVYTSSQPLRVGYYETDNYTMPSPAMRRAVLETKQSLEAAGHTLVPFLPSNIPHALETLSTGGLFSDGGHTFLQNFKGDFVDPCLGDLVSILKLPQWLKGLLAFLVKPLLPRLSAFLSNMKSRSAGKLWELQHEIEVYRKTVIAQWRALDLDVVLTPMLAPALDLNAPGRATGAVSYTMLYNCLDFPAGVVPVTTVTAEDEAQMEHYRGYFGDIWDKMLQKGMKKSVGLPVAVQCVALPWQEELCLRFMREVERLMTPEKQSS

[2] = molecular target: T2, Monoacylglycerol lipase ABHD6 (Homo sapiens, UniProt Q9BV23); test: Inhibition of human ABHD6 expressed in HEK293 cells assessed as reduction in glycerol production from 1-AG hydrolysis pre-incubated for 30 mins before 1-AG substrate addition and measured 90 mins post substrate addition by fluorescence method; type: cell-based
T2 sequence (Q9BV23 whole entry): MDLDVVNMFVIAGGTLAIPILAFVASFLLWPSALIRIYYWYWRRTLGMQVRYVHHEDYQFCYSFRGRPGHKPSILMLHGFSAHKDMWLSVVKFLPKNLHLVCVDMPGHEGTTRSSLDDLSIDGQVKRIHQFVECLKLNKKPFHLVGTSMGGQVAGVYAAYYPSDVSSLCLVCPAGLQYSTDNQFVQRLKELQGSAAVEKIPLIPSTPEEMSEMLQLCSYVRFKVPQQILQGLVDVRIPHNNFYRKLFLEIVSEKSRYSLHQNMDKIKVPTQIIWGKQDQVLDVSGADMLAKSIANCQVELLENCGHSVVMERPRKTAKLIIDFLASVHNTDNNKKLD
Procedure, shortened: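 hABHD6-HEK293 lysates pretreated 30 min with DMSO or inhibitor, then given 1-AG (12.5 µM final). Glycerol release was followed kinetically by fluorescence (emission 590 nm). Blanks without lysate were subtracted. IC50 was taken at the 90 min time point by nonlinear fitting of dose–response curves.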

[3] = molecular target: T3, Monoglyceride lipase (Mus musculus) (UniProt O35678); test: Inhibition of MAGL in mouse whole brain membranes at 10 uM incubated for 1 hr by TAMRA-FP probe based competitive activity-based protein profiling assay; type: cell membranes; settings: Membrane
T3 sequence (whole entry): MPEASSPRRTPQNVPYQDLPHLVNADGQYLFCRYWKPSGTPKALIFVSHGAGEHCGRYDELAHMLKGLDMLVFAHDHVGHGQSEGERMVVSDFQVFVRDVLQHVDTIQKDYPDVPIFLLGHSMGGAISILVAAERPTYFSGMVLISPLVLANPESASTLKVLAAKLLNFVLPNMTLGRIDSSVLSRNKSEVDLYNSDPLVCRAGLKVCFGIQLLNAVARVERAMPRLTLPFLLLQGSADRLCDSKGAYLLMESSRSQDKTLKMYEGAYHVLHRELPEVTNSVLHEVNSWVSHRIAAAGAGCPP
Procedure, shortened: (§1)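 Competitive ABPP on mouse brain membranes (100 µg) treated 1 h with DMSO or inhibitor. TAMRA-FP labelling then ran 1 h at RT (final probe 2 µM). Reaction was quenched with gel loading buffer and proteins resolved by 10% SDS–PAGE for fluorescent band read-out. WWL70 located the ABHD6 band. Gels are representative of two experiments.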

[4] = molecular target: T4, Lysophosphatidylserine lipase ABHD12 (Mus musculus) (UniProt Q99LR1); test: Inhibition of ABHD12 in mouse whole brain membranes at 10 uM incubated for 1 hr by TAMRA-FP probe based competitive activity-based protein profiling assay; type: cell membranes; settings: Membrane; procedure, shortened: as §1
T4 sequence (whole entry): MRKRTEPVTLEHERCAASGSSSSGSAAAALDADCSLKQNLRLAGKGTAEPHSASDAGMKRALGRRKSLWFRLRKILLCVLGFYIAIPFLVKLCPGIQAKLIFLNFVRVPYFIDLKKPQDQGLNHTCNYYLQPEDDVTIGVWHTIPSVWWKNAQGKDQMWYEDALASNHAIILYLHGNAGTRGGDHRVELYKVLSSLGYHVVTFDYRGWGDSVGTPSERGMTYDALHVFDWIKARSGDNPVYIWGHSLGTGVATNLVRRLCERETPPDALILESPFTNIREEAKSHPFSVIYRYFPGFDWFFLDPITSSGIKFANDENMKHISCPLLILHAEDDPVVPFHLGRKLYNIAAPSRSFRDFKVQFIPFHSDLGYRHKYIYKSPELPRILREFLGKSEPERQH

[5] = molecular target: T5, Lysophosphatidylserine lipase ABHD12 (Homo sapiens) (UniProt Q8N2K0); test: Inhibition of human ABHD12 expressed in HEK293 cells assessed as remaining enzyme activity at 1 uM pre-incubated for 10 mins before 2-AG substrate addition by HPLC method; type: cell-based
T5 sequence (whole entry): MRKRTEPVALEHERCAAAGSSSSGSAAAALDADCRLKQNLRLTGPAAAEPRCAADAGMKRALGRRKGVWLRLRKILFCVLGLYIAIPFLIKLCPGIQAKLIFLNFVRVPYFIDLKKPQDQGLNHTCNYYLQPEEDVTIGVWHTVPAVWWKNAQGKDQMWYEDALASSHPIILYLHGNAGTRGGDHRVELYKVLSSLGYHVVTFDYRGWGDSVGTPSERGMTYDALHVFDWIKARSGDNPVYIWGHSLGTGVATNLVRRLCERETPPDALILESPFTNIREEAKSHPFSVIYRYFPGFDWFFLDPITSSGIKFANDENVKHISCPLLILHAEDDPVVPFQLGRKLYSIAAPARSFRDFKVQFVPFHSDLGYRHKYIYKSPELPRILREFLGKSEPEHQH

SMILES: Nc1cccc(Cn2nc(Oc3ccccc3)oc2=O)c1
- inhibition [1]: 25%
- IC50 [2]: 73 nM
- inhibition [3]: Active
- inhibition [4]: Active
- inhibition [5]: inactive

SMILES: COc1nn(Cc2cccc(N)c2)c(=O)o1
- inhibition [1]: 18%
- IC50 [2]: 216 nM
- inhibition [3]: inactive
- inhibition [4]: inactive
- inhibition [5]: inactive

Source: ChEMBL document CHEMBL3612019, “Revisiting 1,3,4-Oxadiazol-2-ones: Utilization in the Development of ABHD6 Inhibitors” (Bioorg Med Chem, 2015)
